Measurements of several laboratories.
Organism: Acinetobacter baumannii
Read-out: microbial growth

C[C@@H](O)[C@H]1C(=O)N2C(C(=O)O)=C(S[C@@H]3CN[C@H](C(=O)N(C)C)C3)[C@H](C)[C@H]12
MIC (broth dilution; ATCC19606): 0.5 µg/mL

CC(NCCCNC(=O)c1ccc(Cl)s1)c1cc2cc(Br)ccc2[nH]1 (stereo not shown)
MIC (broth dilution; ATCC19606): 32 µg/mL

CCCCCCC/C=C/C(=O)N1C(=O)/C(=C(\O)CCCC)C(=O)C1CC(C)C (stereo not shown)
MIC (ATCC19606): 200 µg/mL

O=C(O)c1ccc(-n2cc(/C=N/Nc3ccc(Br)cc3)c(-c3cccc(F)c3)n2)cc1
MIC (ATCCBAA1605): 6.25 µg/mL

NC1CCCCc2c1[nH]c1cc(Cl)c(Cl)cc21 (stereo not shown)
MIC (broth dilution; ATCC19606): 8 µg/mL

O=C(Cc1ccc(O)c(O)c1)NCCCCCCCC[P+](c1ccccc1)(c1ccccc1)c1ccccc1.[Br-]
MIC (broth dilution; ATCC19606; 18 h): > 32 µg/mL

N=C(N)c1ccc(OCCCCCOc2ccc(C(=N)N)cc2)cc1
MIC (broth dilution; ATCC17978): > 200 µg/mL

CN(C)[C@@H]1C(O)=C(C(N)=O)C(=O)[C@@]2(O)C(O)=C3C(=O)c4c(cc5ccc(-c6ccccc6)cc5c4O)C[C@H]3C[C@@H]12
MIC (broth dilution; ATCC19606): 32 µg/mL

O=C(O)c1ccc(-n2cc(/C=N/Nc3ccccc3F)c(-c3ccc4ccccc4c3)n2)cc1
MIC (ATCCBAA1605): 25 µg/mL

NCC[C@H](O)C(=O)N[C@@H]1C[C@H](N)[C@@H](O[C@H]2O[C@H](CN)[C@@H](O)[C@H](O)[C@H]2O)[C@H](O)[C@H]1O[C@H]1O[C@H](CO)[C@@H](O)[C@H](N)[C@H]1O
MIC: 2 µg/mL

N=C(N)c1ccc(OCc2cc(COc3ccc(C(=N)N)cc3)cc(-c3ccccc3)c2)cc1
MIC (broth dilution; ATCC17978): > 200 µg/mL

CNc1cccc2c(O)c3c(cc12)C[C@H]1C[C@H]2[C@H](N(C)C)C(O)=C(C(N)=O)C(=O)[C@@]2(O)C(O)=C1C3=O
MIC (broth dilution; ATCC19606): > 32 µg/mL

CCCNc1nc(F)c2c(c1O)C(=O)C1=C(O)[C@]3(O)C(=O)C(C(N)=O)=C(O)[C@@H](N(C)C)[C@@H]3C[C@@H]1C2.Cl.Cl
MIC (broth dilution; ATCC19606): 0.125 µg/mL

NC[C@H]1O[C@H](O[C@H]2[C@H](O)[C@@H](O[C@H]3O[C@H](CO)[C@@H](O)[C@H](N)[C@H]3O)[C@H](N)C[C@@H]2N)[C@H](N)C[C@@H]1O
MIC (broth dilution; clinical isolate): > 200 µM

O=C(CCCCCCCCCC[P+](c1ccccc1)(c1ccccc1)c1ccccc1)Nc1cc(O)c(O)c(O)c1.[Br-]
MIC (broth dilution; ATCC19606; 18 h): > 32 µg/mL

C[C@H]1COc2c(N3CCN(C)CC3)c(F)cc3c(=O)c(C(=O)O)cn1c23
MIC (broth dilution; ATCC19606): ≤ 0.125 µg/mL

CC1(C)S[C@@H]2[C@H](NC(=O)C(C(=O)O)c3ccccc3)C(=O)N2[C@H]1C(=O)O (stereo partly shown)
MIC (broth dilution): 44.3 µM

CN(C)[C@@H]1C(O)=C(C(N)=O)C(=O)[C@@]2(O)C(O)=C3C(=O)c4c(O)c(N)nc(F)c4C[C@H]3C[C@@H]12.Cl.Cl
MIC (broth dilution; ATCC19606): 0.5 µg/mL

CN(C)[C@@H]1C(O)=C(C(N)=O)C(=O)[C@@]2(O)C(O)=C3C(=O)c4c(cc5ccc(CN(C)S(C)(=O)=O)cc5c4O)C[C@H]3C[C@@H]12
MIC (broth dilution; ATCC19606): 32 µg/mL

Cc1nc(Cl)c2c(c1O)C(=O)C1=C(O)[C@]3(O)C(=O)C(C(N)=O)=C(O)[C@@H](N(C)C)[C@@H]3C[C@@H]1C2.Cl
MIC (broth dilution; ATCC19606): 4 µg/mL

N=C(N)c1cccc(OCc2ccc(COc3cccc(C(=N)N)c3)cc2)c1
MIC (broth dilution; ATCC17978): > 200 µg/mL

O=C(O)c1ccc(-n2cc(/C=N/Nc3cccc(Br)c3)c(-c3cccc(F)c3)n2)cc1
MIC (ATCCBAA1605): 12.5 µg/mL

O=C(O)c1ccc(-n2cc(/C=N/Nc3ccc(Cl)cc3)c(-c3ccc4ccccc4c3)n2)cc1
MIC (ATCCBAA1605): 12.5 µg/mL

CCCCCCC/C=C/C(=O)N1C(=O)/C(=C(/C)O)C(=O)C1Cc1ccc(OC(C)(C)C)cc1 (stereo not shown)
MIC (ATCC19606): > 200 µg/mL

O=C(CCCCCC[P+](c1ccccc1)(c1ccccc1)c1ccccc1)Nc1ccc(O)c(O)c1.[Br-]
MIC (broth dilution; ATCC19606; 18 h): > 32 µg/mL

O=[N+]([O-])c1ccc(/C=N/Nc2nc(Nc3ccccc3)nc(N3CCOCC3)n2)o1
MIC: > 120 µM

CN[C@H](CC(C)C)C(=O)N[C@H]1C(=O)N[C@@H](CC(N)=O)C(=O)N[C@H]2C(=O)N[C@H]3C(=O)N[C@H](C(=O)N[C@H](C(=O)O)c4cc(O)cc(O)c4-c4cc3ccc4O)[C@H](O)c3ccc(c(Cl)c3)Oc3cc2cc(c3O[C@@H]2O[C@H](CO)[C@@H](O)[C@H](O)[C@H]2O[C@H]2C[C@](C)(N)[C@H](O)[C@H](C)O2)Oc2ccc(cc2Cl)[C@H]1O
MIC (broth dilution; ATCC19606; 18 h): > 32 µg/mL

CC(C)CNc1nc(Cl)c2c(c1O)C(=O)C1=C(O)[C@]3(O)C(=O)C(C(N)=O)=C(O)[C@@H](N(C)C)[C@@H]3C[C@@H]1C2.Cl.Cl.Cl
MIC (broth dilution; ATCC19606): 2 µg/mL

C/C(O)=C1\C(=O)C(CC(C)C)N(C(=O)CCCCCc2ccccc2)C1=O (stereo not shown)
MIC (ATCC19606): > 200 µg/mL

CO[C@@H](C(N)=O)[C@H](NC(=O)c1ccc(NC(=O)c2ccc(C#N)cc2)cc1)C(=O)Nc1ccc(C(=O)Nc2ccc(C(=O)Nc3ccc(C(=O)O)cc3)c(O)c2OC(C)C)cc1
MIC (DSM30008): 1 µg/mL

NC[C@@H]1O[C@H](O[C@H]2[C@@H](O)[C@H](O[C@@H]3[C@@H](O)[C@H](N)C[C@H](N)[C@H]3O[C@H]3O[C@H](CO)[C@@H](O)[C@H](O)[C@H]3N)O[C@@H]2CO)[C@H](N)[C@@H](O)[C@@H]1O
MIC: 2 to 4 µg/mL

CCCCCCC/C=C/C(=O)N1C(=O)/C(=C(/C)O)C(=O)C1Cc1ccc(O)cc1 (stereo not shown)
MIC (ATCC19606): > 200 µg/mL

CN(C)[C@@H]1C(O)=C(C(N)=O)C(=O)[C@@]2(O)C(O)=C3C(=O)c4c(O)c(-c5ccccc5)nc(Cl)c4C[C@H]3C[C@@H]12.Cl
MIC (broth dilution; ATCC19606): 16 µg/mL

CC[C@H]1OC(=O)[C@H](C)[C@@H](O[C@H]2C[C@@](C)(OC)[C@@H](O)[C@H](C)O2)[C@H](C)[C@@H](O[C@@H]2O[C@H](C)C[C@H](N(C)C)[C@H]2O)[C@](C)(O)C[C@@H](C)C(=O)[C@H](C)[C@@H](O)[C@]1(C)O
MIC (ATCC19606): 50 µg/mL

CCCCCCC/C=C/C(=O)N1C(=O)/C(=C(\O)c2ccc(OCOCCOC)cc2)C(=O)C1CC(C)C (stereo not shown)
MIC (ATCC19606): 200 µg/mL

CN(C)[C@@H]1C(O)=C(C(N)=O)C(=O)[C@@]2(O)C(O)=C3C(=O)c4c(cc5ccc(CN6CC(F)(F)C6)cc5c4O)C[C@H]3C[C@@H]12
MIC (broth dilution; ATCC19606): 32 µg/mL

CCCCCCC/C=C/C(=O)N1C(=O)/C(=C(/C)O)C(=O)C1CCCCN (stereo not shown)
MIC (ATCC19606): > 200 µg/mL

CN(C)c1ccc(O)c2c1C[C@H]1C[C@H]3[C@H](N(C)C)C(O)=C(C(N)=O)C(=O)[C@@]3(O)C(O)=C1C2=O
MIC (broth dilution; ATCC19606): 0.063 µg/mL

C[C@@H](O)[C@H]1C(=O)N2C(C(=O)O)=C(S[C@@H]3CN[C@H](C(=O)N(C)C)C3)[C@H](C)[C@H]12
MIC (clinical isolate): 128 µg/mL

N=C(N)NN=Cc1ccc(OC/C=C\COc2ccc(C=NNC(=N)N)cc2)cc1
MIC (ATCC19606; 16 h): ≤ 51 µg/mL
